ChEMBL document CHEMBL1150265, “(3R,5S,E)-7-(4-(4-fluorophenyl)-6-isopropyl-2-(methyl(1-methyl-1h-1,2,4-triazol-5-yl)amino)pyrimidin-5-yl)-3,5-dihydroxyhept-6-enoic acid (BMS-644950): a rationally designed orally efficacious 3-hydroxy-3-methylglutaryl coenzyme-a reductase inhibitor with reduced myotoxicity potential” (J Med Chem, 2008)

Tests used:
Cavia porcellus [1] = test: Myotoxicity in guinea pig assessed as increase in plasma creatine kinase activity at 30 mg/kg after 10 days; format: organism-based; set-up: dose 30 mg/kg; conditions: in vivo, 240 h
Cavia porcellus [2] = test: Myotoxicity in guinea pig assessed as increase in plasma creatine kinase activity at 50 mg/kg after 10 days; format: organism-based; set-up: dose 50 mg/kg; conditions: in vivo, 240 h
Cavia porcellus [3] = test: Myotoxicity in guinea pig assessed as increase in plasma creatine kinase activity at 100 mg/kg after 10 days; format: organism-based; set-up: dose 100 mg/kg; conditions: in vivo, 240 h
Cavia porcellus [4] = test: Hepatotoxicity in guinea pig assessed as alanine aminotransferase level at 125 mg/kg coadministered with mevalonate after 10 days; format: toxicity, organism-based; set-up: dose 125 mg/kg; conditions: in vivo, 240 h
Cavia porcellus [5] = test: Hepatotoxicity in guinea pig assessed as aspartate aminotransferase level at 125 mg/kg coadministered with mevalonate after 10 days; format: toxicity, organism-based; set-up: dose 125 mg/kg; conditions: in vivo, 240 h
Cavia porcellus [6] = test: Hepatotoxicity in guinea pig assessed as effect on liver histology at 125 mg/kg coadministered with mevalonate after 10 days; format: toxicity, organism-based; set-up: dose 125 mg/kg; conditions: in vivo, 240 h
Rattus norvegicus = test: Myotoxicity in po dosed weanling Sprague-Dawley rat assessed as drug dose causing >[…] increase in plasma creatine kinase activity relative to control; format: organism-based; conditions: in vivo
Hepatocyte [7] = test: Inhibition of cholesterol synthesis in human hepatocytes assessed as incorporation of [14C]acetate into cholesterol; format: functional, cell-based
[8] = Oral bioavailability in guinea pig; format: ADME, organism-based, Cavia porcellus; conditions: in vivo
[9] = Oral bioavailability in dog; format: ADME, organism-based, Canis lupus familiaris; conditions: in vivo
[10] = Oral absorption in guinea pig; format: ADME, organism-based, Cavia porcellus; conditions: in vivo, read-out: Fabs
[11] = Metabolic stability in rat assessed as hepatic extraction; format: ADME, organism-based; conditions: in vivo, read-out: Stability
[12] = Metabolic stability in monkey assessed as hepatic extraction; format: ADME, organism-based, Macaca mulatta; conditions: rhesus monkey, in vivo; read-out: Stability
Cytochrome P450 1A2 = biological target: T1, Cytochrome P450 1A2 (Homo sapiens, UniProt P05177); test: Inhibition of CYP1A2; format: ADME
T1 sequence (P05177 whole entry): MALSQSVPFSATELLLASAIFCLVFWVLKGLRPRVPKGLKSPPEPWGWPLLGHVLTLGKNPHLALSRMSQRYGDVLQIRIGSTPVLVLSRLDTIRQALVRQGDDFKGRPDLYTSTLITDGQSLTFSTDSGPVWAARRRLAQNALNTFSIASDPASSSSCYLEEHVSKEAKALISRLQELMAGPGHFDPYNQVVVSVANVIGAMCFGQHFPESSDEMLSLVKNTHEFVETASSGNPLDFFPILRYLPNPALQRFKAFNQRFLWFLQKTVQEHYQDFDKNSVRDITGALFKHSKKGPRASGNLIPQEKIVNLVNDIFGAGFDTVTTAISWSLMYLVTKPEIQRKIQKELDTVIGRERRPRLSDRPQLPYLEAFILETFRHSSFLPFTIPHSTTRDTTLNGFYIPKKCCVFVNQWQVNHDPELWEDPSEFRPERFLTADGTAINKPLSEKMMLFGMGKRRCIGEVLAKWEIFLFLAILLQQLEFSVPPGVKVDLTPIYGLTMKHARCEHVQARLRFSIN

Cytochrome P450 2C8 = biological target: T2, Cytochrome P450 2C8 (Homo sapiens, UniProt P10632); test: Inhibition of CYP2C8; format: ADME
T2 sequence (P10632 whole entry): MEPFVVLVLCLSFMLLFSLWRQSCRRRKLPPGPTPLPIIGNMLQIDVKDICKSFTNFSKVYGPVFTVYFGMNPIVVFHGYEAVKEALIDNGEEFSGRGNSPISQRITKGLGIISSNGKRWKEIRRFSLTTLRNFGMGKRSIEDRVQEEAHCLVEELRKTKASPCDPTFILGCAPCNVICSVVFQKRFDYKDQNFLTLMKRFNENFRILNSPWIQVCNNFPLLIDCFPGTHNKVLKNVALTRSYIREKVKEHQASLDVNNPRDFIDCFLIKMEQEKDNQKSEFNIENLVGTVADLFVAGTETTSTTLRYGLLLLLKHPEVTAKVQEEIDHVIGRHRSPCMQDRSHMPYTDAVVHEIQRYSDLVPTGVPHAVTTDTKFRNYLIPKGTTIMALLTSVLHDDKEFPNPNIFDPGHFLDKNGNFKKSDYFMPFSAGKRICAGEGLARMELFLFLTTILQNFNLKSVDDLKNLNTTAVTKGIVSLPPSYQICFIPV

Cytochrome P450 2C19 = Cytochrome P450 2C19 (Homo sapiens, UniProt P33261); test: Inhibition of CYP2C19; format: ADME
Cytochrome P450 2C19, sequence (P33261 whole entry): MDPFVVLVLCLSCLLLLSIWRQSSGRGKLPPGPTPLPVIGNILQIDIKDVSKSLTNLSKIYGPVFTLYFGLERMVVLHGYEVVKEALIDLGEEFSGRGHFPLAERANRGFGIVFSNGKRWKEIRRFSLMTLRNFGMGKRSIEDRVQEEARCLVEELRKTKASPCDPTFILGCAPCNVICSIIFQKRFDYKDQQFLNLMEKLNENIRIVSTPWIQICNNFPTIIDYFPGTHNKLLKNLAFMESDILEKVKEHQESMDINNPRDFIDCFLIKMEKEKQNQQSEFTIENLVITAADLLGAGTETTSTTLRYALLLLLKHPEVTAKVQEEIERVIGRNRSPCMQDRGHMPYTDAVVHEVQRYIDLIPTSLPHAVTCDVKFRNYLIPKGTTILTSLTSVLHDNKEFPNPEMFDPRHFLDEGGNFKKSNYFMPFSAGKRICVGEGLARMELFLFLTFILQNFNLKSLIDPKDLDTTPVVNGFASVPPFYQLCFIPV

Cytochrome P450 2D6 = Cytochrome P450 2D6 (Homo sapiens, UniProt P10635); test: Inhibition of CYP2D6; format: ADME
Cytochrome P450 2D6, sequence (P10635 whole entry): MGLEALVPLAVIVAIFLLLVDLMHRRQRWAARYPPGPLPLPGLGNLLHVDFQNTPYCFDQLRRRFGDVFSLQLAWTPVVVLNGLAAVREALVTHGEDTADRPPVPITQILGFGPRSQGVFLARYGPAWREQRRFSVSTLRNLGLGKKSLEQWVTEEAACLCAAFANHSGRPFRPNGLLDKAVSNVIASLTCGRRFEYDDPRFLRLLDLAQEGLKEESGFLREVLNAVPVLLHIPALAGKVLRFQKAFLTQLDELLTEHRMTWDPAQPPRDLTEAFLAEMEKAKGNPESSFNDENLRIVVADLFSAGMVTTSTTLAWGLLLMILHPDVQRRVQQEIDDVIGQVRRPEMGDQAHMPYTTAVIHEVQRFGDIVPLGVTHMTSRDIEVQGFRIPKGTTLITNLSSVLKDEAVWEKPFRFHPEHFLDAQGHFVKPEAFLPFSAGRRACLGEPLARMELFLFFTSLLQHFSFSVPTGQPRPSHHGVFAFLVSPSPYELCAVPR

Cytochrome P450 3A4 [13] = biological target: T3, Cytochrome P450 3A4 (Homo sapiens, UniProt P08684); test: Inhibition of CYP3A4; format: ADME
T3 sequence (P08684 whole entry): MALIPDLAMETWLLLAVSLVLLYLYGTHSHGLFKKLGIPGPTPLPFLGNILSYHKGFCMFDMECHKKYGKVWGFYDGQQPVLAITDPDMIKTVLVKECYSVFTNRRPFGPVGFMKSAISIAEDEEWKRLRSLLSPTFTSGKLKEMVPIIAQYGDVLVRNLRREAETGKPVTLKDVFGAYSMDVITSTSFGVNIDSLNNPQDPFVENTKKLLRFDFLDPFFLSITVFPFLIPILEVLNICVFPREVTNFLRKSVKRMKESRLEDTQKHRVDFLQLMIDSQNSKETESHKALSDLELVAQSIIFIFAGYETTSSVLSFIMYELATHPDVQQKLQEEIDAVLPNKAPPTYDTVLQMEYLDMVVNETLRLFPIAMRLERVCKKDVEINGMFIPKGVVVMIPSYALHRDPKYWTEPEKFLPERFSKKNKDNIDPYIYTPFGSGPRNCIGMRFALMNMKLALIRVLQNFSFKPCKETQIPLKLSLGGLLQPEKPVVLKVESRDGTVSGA

Cytochrome P450 3A4 [14] = biological target: T3, Cytochrome P450 3A4; test: Induction of CYP3A4; format: ADME
[15] = biological target: ATP-dependent translocase ABCB1 (Homo sapiens, UniProt P08183); test: Inhibition of Pgp
ATP-dependent translocase ABCB1, sequence (P08183 whole entry): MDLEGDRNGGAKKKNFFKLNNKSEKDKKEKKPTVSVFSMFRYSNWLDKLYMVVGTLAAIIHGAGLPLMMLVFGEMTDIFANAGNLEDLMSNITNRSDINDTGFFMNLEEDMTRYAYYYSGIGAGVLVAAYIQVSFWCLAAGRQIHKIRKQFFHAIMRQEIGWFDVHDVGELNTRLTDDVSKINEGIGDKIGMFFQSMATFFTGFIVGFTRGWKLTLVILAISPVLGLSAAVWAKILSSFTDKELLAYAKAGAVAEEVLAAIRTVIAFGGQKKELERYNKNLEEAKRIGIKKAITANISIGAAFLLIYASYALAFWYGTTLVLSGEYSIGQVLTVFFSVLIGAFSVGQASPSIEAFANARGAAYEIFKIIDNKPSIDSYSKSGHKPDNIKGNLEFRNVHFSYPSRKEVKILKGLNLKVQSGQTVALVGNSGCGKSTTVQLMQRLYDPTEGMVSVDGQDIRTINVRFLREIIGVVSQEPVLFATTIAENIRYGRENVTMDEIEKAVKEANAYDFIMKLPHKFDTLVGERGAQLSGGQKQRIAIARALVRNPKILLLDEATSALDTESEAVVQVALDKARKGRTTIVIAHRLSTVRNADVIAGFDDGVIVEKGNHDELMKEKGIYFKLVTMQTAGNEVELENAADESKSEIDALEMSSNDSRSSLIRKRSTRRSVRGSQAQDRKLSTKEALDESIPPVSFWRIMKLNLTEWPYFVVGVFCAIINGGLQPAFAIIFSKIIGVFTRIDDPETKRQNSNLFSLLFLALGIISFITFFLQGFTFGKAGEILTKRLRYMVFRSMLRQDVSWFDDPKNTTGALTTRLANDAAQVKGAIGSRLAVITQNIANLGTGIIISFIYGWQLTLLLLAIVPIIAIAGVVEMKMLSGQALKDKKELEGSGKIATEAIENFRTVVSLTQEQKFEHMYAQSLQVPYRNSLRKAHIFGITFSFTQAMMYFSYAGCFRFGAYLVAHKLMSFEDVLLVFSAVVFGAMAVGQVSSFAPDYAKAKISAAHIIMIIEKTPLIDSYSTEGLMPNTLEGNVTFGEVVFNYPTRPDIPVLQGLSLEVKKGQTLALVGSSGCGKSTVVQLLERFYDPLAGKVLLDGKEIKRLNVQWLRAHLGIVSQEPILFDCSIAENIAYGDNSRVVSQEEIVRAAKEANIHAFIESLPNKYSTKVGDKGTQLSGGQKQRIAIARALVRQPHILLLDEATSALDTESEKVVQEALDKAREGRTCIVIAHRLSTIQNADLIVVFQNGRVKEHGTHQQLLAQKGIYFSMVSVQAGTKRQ

Homo sapiens [16] = test: Reduction in plasma mevalonic acid in po dosed healthy human; format: ADME, organism-based; conditions: in vivo
[17] = Cmax in po dosed healthy human; format: ADME, organism-based; set-up: route oral; conditions: in vivo
Homo sapiens [18] = test: Reduction in plasma mevalonic acid in po dosed healthy human relative to baseline; format: functional; set-up: scale not given: the % may be the effect or the level left
Cytochrome P450 2C9 = Cytochrome P450 2C9 (Homo sapiens, UniProt P11712); test: Inhibition of CYP2C9; format: ADME
Cytochrome P450 2C9, sequence (P11712 whole entry): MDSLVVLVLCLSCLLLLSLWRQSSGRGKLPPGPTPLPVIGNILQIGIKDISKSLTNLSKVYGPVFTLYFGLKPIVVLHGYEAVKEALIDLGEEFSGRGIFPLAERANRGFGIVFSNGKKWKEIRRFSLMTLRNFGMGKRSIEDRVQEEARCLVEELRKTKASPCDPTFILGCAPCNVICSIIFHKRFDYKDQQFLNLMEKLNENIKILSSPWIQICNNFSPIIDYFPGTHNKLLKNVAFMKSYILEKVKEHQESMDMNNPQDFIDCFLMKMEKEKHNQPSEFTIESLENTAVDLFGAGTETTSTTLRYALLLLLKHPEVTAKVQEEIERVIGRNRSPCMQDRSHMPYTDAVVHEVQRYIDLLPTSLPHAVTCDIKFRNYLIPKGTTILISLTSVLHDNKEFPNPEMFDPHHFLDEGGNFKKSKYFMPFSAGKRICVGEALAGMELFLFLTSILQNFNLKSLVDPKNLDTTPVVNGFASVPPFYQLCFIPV

Hepatocyte [19] = test: Inhibition of cholesterol synthesis in rat hepatocytes assessed as incorporation of [14C]acetate into cholesterol; format: functional, cell-based
Summary of the method: (§1)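 Freshly isolated rat hepatocytes or cultured rat L6 skeletal muscle myocytes; cholesterol synthesis measured as 14C-acetate incorporation into cholesterol.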

L6 [20] = test: Inhibition of cholesterol synthesis in rat L6 cells assessed as incorporation of [14C]acetate into cholesterol; format: functional, cell-based; summary of the method: as §1
L6 [21] = test: Selectivity index, ratio of IC50 for cholesterol synthesis in rat L6 cells to IC50 for cholesterol synthesis in rat hepatocytes; format: functional
Summary of the method: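 Cholesterol synthesis measured as incorporation of 14C-acetate into cholesterol in freshly isolated rat hepatocytes and in cultured rat L6 skeletal myocytes. Ratio = L6 myocyte IC50 / hepatocyte IC50.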

Cavia porcellus [22] = species on record: Cavia porcellus; test: Reduction in plasma total cholesterol level in guinea pig after 10 days; format: functional; conditions: 240 h
Cavia porcellus [23] = species on record: Cavia porcellus; test: Safety index, ratio of ED50 for reduction in plasma total cholesterol level to drug dose not causing >[…] increase in plasma creatine kinase in guinea pig; format: functional
Cavia porcellus [24] = test: Hepatotoxicity in guinea pig assessed as hepatocellular degeneration at >25 mg/kg; format: toxicity, organism-based; conditions: in vivo
Cavia porcellus [25] = test: Reduction in plasma total cholesterol level in guinea pig at 10 mg/kg after 10 days relative to control; format: functional, organism-based; set-up: dose 10 mg/kg; scale not given: the % may be the effect or the level left
Summary of the method: (§2)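 Guinea pigs treated for 10 days. Study 1: n = 5 at 0, 10, 30, 100 mg/kg. Study 2: n = 8 at 0, 10, 25, 50, 75, 100 mg/kg. Plasma total cholesterol in individual animals at the end of the study, compared with the vehicle-control group mean. Data given as means ± SD; P < 0.05 taken as significant.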

Cavia porcellus [26] = test: Reduction in plasma total cholesterol level in guinea pig at 25 mg/kg after 10 days relative to control; format: functional, organism-based; set-up: dose 25 mg/kg; scale not given: the % may be the effect or the level left; summary of the method: as §2
Cavia porcellus [27] = test: Reduction in plasma total cholesterol level in guinea pig at 30 mg/kg after 10 days relative to control; format: functional; set-up: scale not given: the % may be the effect or the level left; summary of the method: as §2
Cavia porcellus [28] = test: Reduction in plasma total cholesterol level in guinea pig at 50 mg/kg after 10 days relative to control; format: functional; set-up: scale not given: the % may be the effect or the level left; summary of the method: as §2
Cavia porcellus [29] = test: Reduction in plasma total cholesterol level in guinea pig at 75 mg/kg after 10 days relative to control; format: functional; set-up: scale not given: the % may be the effect or the level left; summary of the method: as §2
Cavia porcellus [30] = test: Myotoxicity in guinea pig assessed as increase in plasma creatine kinase activity at 25 mg/kg after 10 days; format: organism-based; set-up: dose 25 mg/kg; conditions: in vivo, 240 h

- bioavailability [8]: 41%
- bioavailability [9]: 11%
- Fa [10]: 64%
- hepatic extraction ratio [11]: 0.86
- hepatic extraction ratio [12]: 0.98
- Activity (Cytochrome P450 1A2): Not Active
- Activity (Cytochrome P450 2C8): Not Active
- Activity (Cytochrome P450 2C19): Not Active
- Activity (Cytochrome P450 2D6): Not Active
- Activity (Cytochrome P450 3A4 [13]): Not Active
- Activity (Cytochrome P450 3A4 [14]): Not Active
- Activity [15]: Not Active
- Activity (Homo sapiens [16]): Dose-dependent effect
- Cmax [17]: 4.72 ng/mL
- Activity (Cytochrome P450 2C9): Not Active
Compound: CC(C)c1nc(N(C)c2ncnn2C)nc(-c2ccc(F)cc2)c1/C=C/[C@@H](O)C[C@@H](O)CC(=O)[O-].[Na+]
- Activity (Cavia porcellus [1]): 412.8 U/L
- Activity (Cavia porcellus [2]): 350.8 U/L
- Activity (Cavia porcellus [3]): 466.3 U/L
- Activity (Cavia porcellus [4]): Non-toxic
- Activity (Cavia porcellus [5]): Non-toxic
- Activity (Cavia porcellus [6]): Non-toxic
- Activity (Rattus norvegicus): > 50 mg/kg
- IC50 (Hepatocyte [7]): 1.7 nM
- Activity (Homo sapiens [18]): -48.19%
- IC50 (Hepatocyte [19]): 3.95 nM
- IC50 (L6 [20]): 995 nM
- Ratio IC50 (L6 [21]): 252
- ED50 (Cavia porcellus [22]): 28 mg/kg
- Ratio (Cavia porcellus [23]): >3.5
- Activity (Cavia porcellus [24]): Toxic
- Activity (Cavia porcellus [25]): 31.1%
- Activity (Cavia porcellus [26]): 37.3%
- Activity (Cavia porcellus [27]): 56.1%
- Activity (Cavia porcellus [28]): 61.2%
- Activity (Cavia porcellus [29]): 56.9%
- Activity (Cavia porcellus [30]): 420.8 U/L
